According to ChEMBL document CHEMBL5107942, “Boron-based hybrids as novel scaffolds for the development of drugs with neuroprotective properties” (RSC Med Chem, 2021):
The source made the active and inactive calls. The calls are words filed in the database; no cut-off is given here.

Assays:
SH-SY5Y [1] = experiment: Neuroprotective activity against amyloid beta (1 to 42)-induced neurotoxicity in human SH-SY5Y cells assessed as increase in cell viability at 50 uM incubated for 24 hrs by MTT assay; format: functional
Method in brief: (§1)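 Differentiated SH-SY5Y cells co-treated 24 h with compound (0.1–100 μM) and Aβ1-42 (20 μM). Vehicle 0.1% DMSO; 1% Triton X positive control. MTT added for 3 h at 37 °C, formazan dissolved in DMSO, absorbance read at 570 nm. Mean ± SD from at least six independent experiments.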

SH-SY5Y [2] = experiment: Neuroprotective activity against amyloid beta (1 to 42)-induced Alzheimer's disease model in human SH-SY5Y cells assessed as decrease in AChE activity at 25 uM incubated for 24 hrs by Colorimetric assay; format: functional; design: scale not given: the % may be the effect or the level left
Method in brief: (§2)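 SH-SY5Y cells grown in DMEM:F12 with 10% FBS, differentiated with retinoic acid for 5 days, then serum-free medium with 10 μM retinoic acid plus 25 ng/mL BDNF, used within 10 days. Co-treated with 20 μM Aβ1-42 for 24 h; DMSO ≤0.1% vehicle. Cells lysed 15 min at room temperature, centrifuged; AChE measured in supernatant by colorimetric kit at 410 nm.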

SH-SY5Y [3] = experiment: Neuroprotective activity against amyloid beta (1 to 42)-induced neurotoxicity in human SH-SY5Y cells assessed as increase in cell viability at 25 uM incubated for 24 hrs by MTT assay; format: functional; method in brief: as §1
SH-SY5Y [4] = experiment: Neuroprotective activity against amyloid beta (1 to 42)-induced neurotoxicity in human SH-SY5Y cells assessed as increase in cell viability at 0.1 to 100 uM incubated for 24 hrs by MTT assay; format: functional, cell-based; details: dose 0.1-100 µM; method in brief: as §1
SH-SY5Y [5] = experiment: Neuroprotective activity against amyloid beta (1 to 42)-induced neurotoxicity in human SH-SY5Y cells assessed as increase in cell viability at 100 uM incubated for 24 hrs by MTT assay; format: functional; method in brief: as §1
SH-SY5Y [6] = experiment: Neuroprotective activity against amyloid beta (1 to 42)-induced neurotoxicity in human SH-SY5Y cells assessed as increase in cell viability at 25 uM incubated for 24 hrs by LDH release assay; format: functional
Method in brief: (§3)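 Differentiated SH-SY5Y cells exposed 24 h to compound with Aβ1-42 (20 μM). Supernatant mixed 1:1 with LDH reaction mixture and held 30 min at room temperature. Lactate-to-pyruvate conversion with NAD+ reduction read as absorbance at 490 nm. Mean ± SD, at least six independent experiments.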

SH-SY5Y [7] = experiment: Neuroprotective activity against amyloid beta (1 to 42)-induced neurotoxicity in human SH-SY5Y cells assessed as increase in cell viability at 50 uM incubated for 24 hrs by LDH release assay; format: functional; method in brief: as §3
SH-SY5Y [8] = experiment: Neuroprotective activity against amyloid beta (1 to 42)-induced neurotoxicity in human SH-SY5Y cells assessed as increase in cell viability at 100 uM incubated for 24 hrs by LDH release assay; format: functional; method in brief: as §3
SH-SY5Y [9] = experiment: Neuroprotective activity against amyloid beta (1 to 42)-induced Alzheimer's disease model in human SH-SY5Y cells assessed as decrease in AChE activity at 50 uM incubated for 24 hrs by Colorimetric assay; format: functional; design: scale not given: the % may be the effect or the level left; method in brief: as §2
SH-SY5Y [10] = experiment: Antioxidant activity against amyloid beta (1 to 42)-induced Alzheimer's disease model in human SH-SY5Y cells assessed as increase of TAC level at 25 uM by ABTS assay; format: functional, cell-based
Method in brief: (§4)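 Differentiated SH-SY5Y cells: grown in DMEM:F12 with 10% FBS, then 10 μg/mL retinoic acid for 5 days, then serum-free medium with 10 μM retinoic acid and 25 ng/mL BDNF. Co-exposed 24 h to Aβ1-42 (20 μM) plus compound. Vehicle 0.1% DMSO. Automated kits on culture samples. TAC: ABTS decolorization at 660 nm, Trolox calibration. TOS: ferrous-to-ferric chelator oxidation, H2O2 calibration, µM H2O2 equivalent/L. n = 6.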

SH-SY5Y [11] = experiment: Antioxidant activity against amyloid beta (1 to 42)-induced Alzheimer's disease model in human SH-SY5Y cells assessed as decrease of TOS level at 25 uM; format: functional, cell-based; method in brief: as §4
SH-SY5Y [12] = experiment: Antioxidant activity against amyloid beta (1 to 42)-induced Alzheimer's disease model in human SH-SY5Y cells assessed as increase of TAC level at 50 uM by ABTS assay; format: functional, cell-based; method in brief: as §4
SH-SY5Y [13] = experiment: Antioxidant activity against amyloid beta (1 to 42)-induced Alzheimer's disease model in human SH-SY5Y cells assessed as decrease of TOS level at 50 uM; format: functional, cell-based; method in brief: as §4
SH-SY5Y [14] = experiment: Neuroprotective activity against amyloid beta (1 to 42)-induced Alzheimer's disease model in human SH-SY5Y cells assessed as protection against amyloid beta (1 to 42)-induced nuclear integrity damage at 25 uM incubated for 24 hrs by Hoechst 33258 staining fluorescence microscopy; format: functional, cell-based
Method in brief: (§5)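 RA/BDNF-differentiated SH-SY5Y cells incubated 24 h with Aβ1-42 (20 μM) alone or with test agent at 25 or 50 μM. Fixed in 4% paraformaldehyde in PBS, 30 min at 4 °C. Stained with 1 mM Hoechst 33258 for 5 min at room temperature. Nuclear morphology examined by fluorescence microscopy.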

SH-SY5Y [15] = experiment: Neuroprotective activity against amyloid beta (1 to 42)-induced Alzheimer's disease model in human SH-SY5Y cells assessed as protection against amyloid beta (1 to 42)-induced nuclear integrity damage at 50 uM incubated for 24 hrs by Hoechst 33258 staining fluorescence microscopy; format: functional, cell-based; method in brief: as §5
SH-SY5Y [16] = experiment: Neuroprotective activity against amyloid beta (1 to 42)-induced Alzheimer's disease model in human SH-SY5Y cells assessed as inhibition of apoptosis at 25 uM incubated for 24 hrs by Hoechst 33258 staining fluorescence microscopy; format: functional, cell-based; method in brief: as §5
SH-SY5Y [17] = experiment: Neuroprotective activity against amyloid beta (1 to 42)-induced Alzheimer's disease model in human SH-SY5Y cells assessed as inhibition of apoptosis at 50 uM incubated for 24 hrs by Hoechst 33258 staining fluorescence microscopy; format: functional, cell-based; method in brief: as §5
SH-SY5Y [18] = experiment: Neuroprotective activity against amyloid beta (1 to 42)-induced Alzheimer's disease model in human SH-SY5Y cells assessed as reduction in necrosis rate at 25 to 50 uM incubated for 24 hrs by Annexin V-FITC/propidium iodide staining flow cytometry; format: functional, cell-based; details: dose 25-50 µM, DDE = dose-dependent effect
Method in brief: (§6)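 Differentiated SH-SY5Y cells given 24 h Aβ1-42 (20 μM) with or without compound. 5 x 10^4 cells pelleted and resuspended in 1X binding buffer. Annexin V-FITC and PI added, 5 min in the dark, then fixed in 4% paraformaldehyde. Flow cytometry sorted cells into viable, early apoptotic, late apoptotic/necrotic and necrotic fractions.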

SH-SY5Y [19] = experiment: Neuroprotective activity against amyloid beta (1 to 42)-induced Alzheimer's disease model in human SH-SY5Y cells assessed as reduction in necrosis rate incubated for 24 hrs by Annexin V-FITC/propidium iodide staining flow cytometry; format: functional; design: scale not given: the % may be the effect or the level left; method in brief: as §6
[20] = Genotoxicity in human blood assessed as frequency of sister chromatid exchange at 0.1 to 100 uM by BrdU/Giemsa staining based fluorescence assay; format: toxicity, tissue-based; details: dose 0.1-100 µM
Method in brief: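 Human peripheral blood cultured in PB-MAX karyotyping medium with phytohemagglutinin; compounds added just before incubation. BrdU added; demecolcine at 70 h 30 min. Then 0.075 M KCl hypotonic treatment, methanol/acetic acid (3:1) fixation, slides aged 3 days, fluorescence plus Giemsa staining. 25 second-division metaphases (42–46 chromosomes) scored per condition; result given as SCEs/cell.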

[21] = Induction of DNA damage in human blood assessed as increase in 8-OH-dG level at 0.1 to 100 uM incubated for 24 hrs; format: toxicity, tissue-based; details: dose 0.1-100 µM
Method in brief: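 Heparinized human peripheral blood cultured with phytohemagglutinin in PB-MAX medium, with compounds added at culture start. 8-OH-dG measured by competitive ELISA (8-OH-dG–AChE conjugate competing for monoclonal antibody). Detects free and DNA-incorporated 8-OH-dG. Read at 405–420 nm.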

SMILES | Activity (SH-SY5Y [1]) | Activity (SH-SY5Y [2]) | Activity (SH-SY5Y [3]) | Activity (SH-SY5Y [4]) | Activity (SH-SY5Y [5]) | Activity (SH-SY5Y [6]) | Activity (SH-SY5Y [7]) | Activity (SH-SY5Y [8]) | Activity (SH-SY5Y [9]) | Activity (SH-SY5Y [10]) | Activity (SH-SY5Y [11]) | Activity (SH-SY5Y [12]) | Activity (SH-SY5Y [13]) | Activity (SH-SY5Y [14]) | Activity (SH-SY5Y [15]) | Activity (SH-SY5Y [16]) | Activity (SH-SY5Y [17]) | Activity (SH-SY5Y [18]) | Activity (SH-SY5Y [19]) | Activity [20] | further results
O=C(O)CCCCC1CCSS1 (stereo not drawn) [LIPOIC ACID, ALPHA] | 19.01% | 13.17% | 14.78% | Active | 20.73% | 53.05% | 58.68% | 59.86% | 16.66% | Active | Active | Active | Active | Active | Active | Active | Active | Dde | 65.97% | Non-Toxic | Activity [21]: Non-Toxic
CC1(C)C2CC3OB(CNC(=O)CCCC[C@H]4CCSS4)O[C@]3(C)C1C2 (stereo partly drawn) | 29.94% | 18.77% | 25.14% | Active | 32.92% | 62.91% | 67.37% | 70.65% | 22.96% | Active | Active | Active | Active | Active | Active | Active | Active | Dde | 68.38% | Non-Toxic | Activity [21]: Non-Toxic
CC12CC3CC(C)(C1)CC(N)(C3)C2 [MEMANTINE] | 19.38% | 14.57% | 17.27% | Active | 17.08% | 56.81% | 59.15% | 57.28% | 19.47% | Active | Active | Active | Active | Active | Active | Active | Active | Dde | 61.67% | Non-Toxic | Activity [21]: Non-Toxic
